The target in assay [1] is Glutathione hydrolase 1 proenzyme (Homo sapiens) (UniProt P19440). The experiment in a line: Inhibition of hydrolytic activity of human GGT using 7-(N-gamma-glutamylamino)-4-methylcoumarin as substrate assessed as release of AMC after 10 mins by fluorescence assay. Summed up:
(§1)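 Human GGT (HC-GTP, BSA-stabilised, used unpurified). Enzyme added to preincubated inhibitor plus 4.0 μM γ-Glu-AMC (final; Km 12.6 μM) in 100 mM sodium succinate pH 5.5, 25°C, no acceptor. AMC fluorescence (ex 350/em 440 nm) read continuously 10 min against AMC calibration; first-order fit of progress curves gives kobs; kon derived as kobs = kon[I]/(1+[S]/Km).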

Assay [2] has as its system Escherichia coli. Kind of assay: Inhibition of hydrolytic activity of Escherichia coli GGT using 7-(N-gamma-glutamylamino)-4-methylcoumarin as substrate assessed as release of AMC at 1 mM by fluorescence assay. The settings on record: TDE = time-dependent effect. Summed up: (§2)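 E. coli enzyme purified from periplasmic fraction of recombinant E. coli K-12 (SH642). Time-dependent inactivation, pseudo-first-order: enzyme added to preincubated inhibitor plus 0.2 μM γ-Glu-AMC (final; equals Km) in 100 mM sodium succinate pH 5.5, 25°C, no acceptor substrate. AMC release (ex 350/em 440 nm) followed continuously 10 min; progress curves fit first-order for kobs; kon from kobs = kon[I]/(1+[S]/Km).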

The test system of assay [3] is Escherichia coli. The experiment in a line: Inhibition of hydrolytic activity of Escherichia coli GGT using 7-(N-gamma-glutamylamino)-4-methylcoumarin as substrate assessed as release of AMC after 10 mins by fluorescence assay.
In assay [4] the target is Glutathione hydrolase 1 proenzyme (Homo sapiens) (UniProt P19440). The experiment in a line: Inhibition of hydrolytic activity of human GGT using 7-(N-gamma-glutamylamino)-4-methylcoumarin as substrate assessed as release of AMC at 1 mM after 10 mins by fluorescence assay. Summed up: as §1
The subject of assay [5] is Escherichia coli. Kind of assay: Binding affinity to Cys-Gly binding site of Escherichia coli GGT by ion-spray mass spectroscopy analysis.
The target in assay [6] is Glutathione hydrolase 1 proenzyme (Homo sapiens) (UniProt P19440). The experiment in a line: Ratio of acivicin to compound for hydrolytic activity of human GGT.
For assay [7] the target is unchanged. The experiment in a line: Irreversible inhibition of hydrolytic activity of human GGT using 7-(N-gamma-glutamylamino)-4-methylcoumarin as substrate assessed as release of AMC at 1 mM after 10 mins by fluorescence assay. Summed up: as §1
Assay [8] shares this target. The experiment in a line: Inhibition of hydrolytic activity of human GGT using 7-(N-gamma-glutamylamino)-4-methylcoumarin as substrate assessed as release of AMC by fluorescence assay. The conditions noted are these: TDE = time-dependent effect. Summed up: as §1
For assay [9], the system named is Escherichia coli. The experiment in a line: Inhibition of hydrolytic activity of Escherichia coli GGT using 7-(N-gamma-glutamylamino)-4-methylcoumarin as substrate assessed as release of AMC at 1.5 mM after 10 mins by fluorescence assay. Summed up: as §2
Assay [10] concerns Escherichia coli. The experiment in a line: Inhibition of hydrolytic activity of Escherichia coli GGT using 7-(N-gamma-glutamylamino)-4-methylcoumarin as substrate assessed as release of AMC at 1 mM after 10 mins by fluorescence assay. Summed up: as §2

Active and inactive are the calls of the source. The rule behind the calls is not given here.

Glutathione hydrolase 1 proenzyme (Homo sapiens), sequence (P19440 1-380 limits assumed): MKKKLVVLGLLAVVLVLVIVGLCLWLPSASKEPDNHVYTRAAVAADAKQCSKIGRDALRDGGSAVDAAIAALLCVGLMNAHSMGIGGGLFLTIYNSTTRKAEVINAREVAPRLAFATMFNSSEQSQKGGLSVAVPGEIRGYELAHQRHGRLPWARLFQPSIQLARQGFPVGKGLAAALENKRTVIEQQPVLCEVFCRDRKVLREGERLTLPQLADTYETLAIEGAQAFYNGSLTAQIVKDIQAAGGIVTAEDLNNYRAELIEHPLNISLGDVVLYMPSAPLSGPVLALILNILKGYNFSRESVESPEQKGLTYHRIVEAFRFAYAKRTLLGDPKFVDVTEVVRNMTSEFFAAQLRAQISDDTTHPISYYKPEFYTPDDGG
Glutathione hydrolase 1 proenzyme (Homo sapiens), sequence (P19440 381-569 limits assumed): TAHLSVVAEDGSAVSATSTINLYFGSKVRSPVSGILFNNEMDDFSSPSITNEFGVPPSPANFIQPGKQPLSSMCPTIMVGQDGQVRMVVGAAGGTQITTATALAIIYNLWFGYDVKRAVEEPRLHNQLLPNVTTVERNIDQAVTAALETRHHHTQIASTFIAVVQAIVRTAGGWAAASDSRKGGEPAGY

For `NC(CC[P@@](=O)(Oc1ccccc1)O[C@@H](CI)C(=O)NCC(=O)O)C(=O)O` (mixture of isomers), the values for the K (in [1]; in the assay with Escherichia coli [3]) were 43.6 M⁻¹ s⁻¹ and 98.4 M⁻¹ s⁻¹, respectively. Besides, the inhibition entry in the assay on Escherichia coli [2] is “tde”.

Consider `CCCC[C@H](O[P@@](=O)(CCC(N)C(=O)O)Oc1ccccc1)C(=O)OC` (mixture of isomers), for which, in the assay on Escherichia coli [2], the inhibition entry was “tde”. Moreover, in the assay on Escherichia coli [3], the K is 8.83 M⁻¹ s⁻¹. In addition, the inhibition entry in assay [4] is “inactive”.

For `CC[C@H](O[P@@](=O)(CCC(N)C(=O)O)Oc1ccccc1)C(=O)NCC(=O)O` (mixture of isomers), the K amounted to 145 M⁻¹ s⁻¹ in [1] and 109 M⁻¹ s⁻¹ in the assay on Escherichia coli [3]. Moreover, in the assay on Escherichia coli [2], the inhibition entry was “tde”. In the assay on Escherichia coli [5], the outcome was Active. Further, the Ratio in [6] is more than 360. The inhibition result in assay [7] was “Active”.

`N[C@@H](CCP(=O)(CCC(=O)NCC(=O)O)Oc1ccccc1)C(=O)O` (mixture of isomers): the K in [1] came out at 1.35 M⁻¹ s⁻¹. In addition, in assay [8], the inhibition result was “tde”. In the assay with Escherichia coli [9], the inhibition entry was “inactive”.

As to `NC(CC[P@@](=O)(Oc1ccccc1)O[C@@H](Cc1ccccc1)C(=O)NCC(=O)O)C(=O)O` (mixture of isomers), the K turned out to be 4.44 M⁻¹ s⁻¹ in [1] and 389 M⁻¹ s⁻¹ with Escherichia coli [3]. Also, the inhibition result in the assay with Escherichia coli [2] is “tde”.

Take `NC(CC[P@@](=O)(Oc1ccccc1)O[C@@H](CCl)C(=O)NCC(=O)O)C(=O)O` (mixture of isomers): the values for the K (in assay [1]; in the assay with Escherichia coli [3]) were 40.3 M⁻¹ s⁻¹ and 188 M⁻¹ s⁻¹, respectively. Further, the inhibition result in the assay with Escherichia coli [2] was “tde”.

As to `CCCC[C@@H](O[P@](=O)(CCC(N)C(=O)O)Oc1ccccc1)C(=O)NCC(=O)O` (mixture of isomers), the K with Escherichia coli [3] amounted to 1.3 M⁻¹ s⁻¹. The inhibition entry in assay [4] was “inactive”.

For `NC(CCP(=O)(OCC(=O)NCC(=O)O)Oc1ccccc1)C(=O)O` (mixture of isomers), the figures for the K (in assay [1]; with Escherichia coli [3]) were 44.5 M⁻¹ s⁻¹ and 80.6 M⁻¹ s⁻¹, respectively.

`CCCC[C@@H](O[P@@](=O)(CCC(N)C(=O)O)Oc1ccccc1)C(=O)NCC(=O)O` (mixture of isomers): the inhibition result (in the assay on Escherichia coli [10]; in [4]) was “inactive” in each case.

As to `CC[C@H](O[P@](=O)(CCC(N)C(=O)O)OC)C(=O)NCC(=O)O` (mixture of isomers), the inhibition result (in the assay on Escherichia coli [10]; in assay [4]) was “inactive” each time.

As to `N[C@H](C(=O)O)[C@@H]1CC(Cl)=NO1`, the values for the K (in assay [1]; with Escherichia coli [3]) were 0.4 M⁻¹ s⁻¹ and 4200 M⁻¹ s⁻¹, respectively.

In the case of `CCC(OP(=O)(CCC(N)C(=O)O)Oc1ccccc1)C(=O)NCC(=O)O` (mixture of isomers), the K in [1] was found to be 75 M⁻¹ s⁻¹; in the assay on Escherichia coli [3], 80 M⁻¹ s⁻¹.

Turning to `CCCC[C@H](O[P@](=O)(CCC(N)C(=O)O)Oc1ccccc1)C(=O)NCC(=O)O` (stereo partly drawn), the K in the assay with Escherichia coli [3] amounted to 1.7 M⁻¹ s⁻¹. In assay [4], the inhibition entry was “inactive”.

For `CCCC[C@H](O[P@@](=O)(CCC(N)C(=O)O)Oc1ccccc1)C(=O)NCC(=O)O` (mixture of isomers), the K in assay [1] amounted to 63.2 M⁻¹ s⁻¹; in the assay with Escherichia coli [3], 50.7 M⁻¹ s⁻¹. The inhibition entry in the assay on Escherichia coli [2] is “tde”.

For the origin of these results see ChEMBL document CHEMBL3102799, “Glutathione-analogous peptidyl phosphorus esters as mechanism-based inhibitors of γ-glutamyl transpeptidase for probing cysteinyl-glycine binding site” (Bioorg Med Chem, 2014).
